This is an account of results in ChEMBL document CHEMBL4396949, “Anti-cancer potential of novel glycosylated 1,4-substituted triazolylchalcone derivatives” (Bioorg Med Chem Lett, 2019).

Each structure is given as a SMILES string. Activity calls are given as the source filed them. No cut-off for these calls is given here.

Data set [1] concerns MDA-MB-468. In words: Induction of apoptosis in human MDA-MB-468 cells assessed as increase in cleaved caspase-3 protein expression at 40 to 60 uM by Western blot analysis. The class given is functional, cell-based. (In general: A western blot detects proteins with antibodies after separation by electrophoresis.)
In data set [2] the test system is MDA-MB-468. In words: Induction of apoptosis in human MDA-MB-468 cells assessed as increase in apoptotic cells incubated for 24 hrs by annexin V-FITC and PI staining based flow cytometric analysis. The class given is functional, cell-based. In short, it runs like this:
(§1)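 Cells treated at 0, 20, 40 and 60 µM for 24 h, stained with Annexin V-FITC/PI and analysed by flow cytometry; apoptotic cell percentage quantified from dot plots.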

The test system of data set [3] is MCF7. Briefly: Induction of apoptosis in human MCF7 cells assessed as increase in apoptotic cells incubated for 24 hrs by annexin V-FITC and PI staining based flow cytometric analysis. The class given is functional, cell-based. In short, it runs like this: as §1
Data set [4] deals with MDA-MB-468. Briefly: Induction of apoptosis in human MDA-MB-468 cells assessed as increase in bax protein expression at 40 to 60 uM by Western blot analysis. It is filed as functional, cell-based.
The test system of data set [5] is MCF7. Briefly: Disruption of mitochondrial membrane potential in human MCF7 cells assessed as shift of fluorescence from red to green by JC1 staining based fluorescent microscopic method. It is filed as functional, cell-based. The essentials:
(§2)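 JC-1 staining with fluorescence imaging; mitochondrial permeability transition read as a red-to-green shift (fall in red/green ratio), quantified from images; H2O2 as positive control.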

Data set [6] concerns MDA-MB-468. In words: Induction of apoptosis in human MDA-MB-468 cells assessed as increase in apoptotic cells at 60 uM incubated for 24 hrs by annexin V-FITC and PI staining based flow cytometric analysis relative to control. The class given is functional. In short, it runs like this:
as §1

In data set [7] the test system is MCF7. Briefly: Induction of DNA fragmentation in human MCF7 cells assessed as apoptotic cells at 60 uM incubated for 12 hrs by DAPI staining based fluorescence microscopic method relative to control. It is filed as functional. The essentials:
(§3)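 Nuclear morphology by DAPI staining and fluorescence microscopy; apoptotic (fragmented, polynuclear) nuclei counted and expressed as percent apoptotic cells versus untreated control; H2O2 positive control.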

Data set [8] concerns MDA-MB-468. In words: Induction of DNA fragmentation in human MDA-MB-468 cells assessed as apoptotic cells at 40 to 60 uM incubated for 12 hrs by DAPI staining based fluorescence microscopic method. It is filed as functional, cell-based. In short, it runs like this: as §3
Data set [9] concerns MDA-MB-468. Briefly: Antiproliferative activity against human MDA-MB-468 cells incubated for 24 hrs by MTT assay. It is filed as functional. Conditions: MDA-MB-468, 24 h, read-out: LD50 (the source's name). The essentials: (§4)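 Cells exposed to compounds at […]; viability read by MTT assay. LD50 derived from concentration-response. MDA-MB-468: triple-negative (ER-, PR-, HER2-) breast cancer. MCF-7: ER+, PR+, HER2- breast cancer. WI-38: non-cancerous lung fibroblasts. Selectivity index taken as WI-38 LD50 divided by cancer-cell LD50.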

Data set [10] deals with MDA-MB-468. Briefly: Induction of apoptosis in human MDA-MB-468 cells assessed as decrease in bcl2 protein expression at 40 to 60 uM by Western blot analysis. It is filed as functional, cell-based.
Data set [11] has as its system MCF7. Briefly: Induction of DNA fragmentation in human MCF7 cells assessed as formation of polynuclear fragmentation at 40 to 60 uM incubated for 12 hrs by DAPI staining based fluorescence microscopic method. It is filed as functional, cell-based. The essentials: as §3
Data set [12] is described as follows: Selectivity index, ratio of LD50 for human WI38 cells to LD50 for human MCF7 cells. The class given is toxicity. The settings on record: WI38 cells and MCF7 cells, read-out: Selectivity Index. The essentials:
(§5)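 MTT cytotoxicity after exposure to […] in MDA-MB-468, MCF-7 and WI-38 fibroblasts; LD50 determined per line; selectivity index calculated as WI-38 LD50 divided by cancer-cell LD50.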

Data set [13] relates to MCF7. Briefly: Induction of apoptosis in human MCF7 cells assessed as increase in apoptotic cells at 60 uM incubated for 24 hrs by annexin V-FITC and PI staining based flow cytometric analysis relative to control. The class given is functional. In short, it runs like this: as §1
Data set [14] relates to MCF7. Briefly: Induction of cell cycle arrest in human MCF7 cells assessed as increase in accumulation at sub G1 phase at 60 uM by PI staining based FACS analysis relative to control. The class given is functional. The essentials:
(§6)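 Cells exposed to 20, 40 and 60 µM; cell cycle distribution by FACS, with sub-G1 population quantified as a measure of apoptosis.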
A general note: In flow cytometry, cells or beads pass a laser one at a time.

The test system of a further data set is WI-38. In words: Induction of apoptosis in human WI38 cells at 20 to 60 uM incubated for 24 hrs by annexin V-FITC and PI staining based flow cytometric analysis. The class given is cell-based. Conditions: wi-38, 24 h. In short, it runs like this:
as §1

The test system of data set [15] is MCF7. Briefly: Induction of ROS production in human MCF7 cells assessed as increase in green intensity incubated for 12 hrs by DCFDA staining based microscopic analysis. The class given is functional, cell-based. In short, it runs like this: (§7)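 Cells exposed to 0, 20, 40 and 60 µM for 12 h, then loaded with DCFDA (100 µM) for 30 min; green fluorescence assessed by microscopy with image quantitation, plus spectrophotometric fluorescence intensity; H2O2 positive control.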

In data set [16] the test system is MCF7. Briefly: Antiproliferative activity against human MCF7 cells incubated for 24 hrs by MTT assay. The class given is functional. The settings on record: MCF7, 24 h, read-out: LD50 (the source's name). The essentials: as §4
Data set [17] deals with MDA-MB-468. In words: Induction of cell cycle arrest in human MDA-MB-468 cells assessed as increase in accumulation at sub G1 phase at 60 uM by PI staining based FACS analysis relative to control. It is filed as functional. In short, it runs like this: as §6
Data set [18] has as its system MDA-MB-468. Briefly: Induction of DNA fragmentation in human MDA-MB-468 cells assessed as formation of polynuclear fragmentation at 40 to 60 uM incubated for 12 hrs by DAPI staining based fluorescence microscopic method. It is filed as functional, cell-based. In short, it runs like this:
as §3

Data set [19] can be described thus: Antiproliferative activity against human WI38 cells incubated for 24 hrs by MTT assay. It is filed as cell-based, WI-38. Conditions: read-out: LD50. The essentials: as §4
A general note: Tetrazolium assays rely on reduction of a dye to a coloured formazan, in cell work by metabolically active cells.

For data set [20], the system named is MDA-MB-468. Briefly: Induction of mitochondrial ROS production in human MDA-MB-468 cells at 40 to 60 uM incubated for 24 hrs by MitoSox red dye based fluorescence microscopic method. It is filed as functional, cell-based. In short, it runs like this: (§8)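 MitoSOX Red, a live-cell mitochondria-targeted superoxide probe, after exposure to 40 and 60 µM; read by fluorescence microscopy and spectrophotometric fluorescence intensity; H2O2 positive control.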

The subject of data set [21] is MDA-MB-468. Briefly: Induction of ROS production in human MDA-MB-468 cells assessed as increase in green intensity incubated for 12 hrs by DCFDA staining based microscopic analysis. It is filed as functional, cell-based. The essentials: as §7
A short description of data set [22]: Selectivity index, ratio of LD50 for human WI38 cells to LD50 for human MDA-MB-468 cells. It is filed as toxicity. Conditions: WI38 cells and MDA-MB-468 cells, read-out: Selectivity Index. In short, it runs like this: as §5
In data set [23] the test system is MCF7. In words: Induction of DNA fragmentation in human MCF7 cells assessed as apoptotic cells at 40 to 60 uM incubated for 12 hrs by DAPI staining based fluorescence microscopic method. It is filed as functional, cell-based. In short, it runs like this:
as §3

In data set [24] the test system is MDA-MB-468. Briefly: Induction of DNA fragmentation in human MDA-MB-468 cells assessed as apoptotic cells at 60 uM incubated for 12 hrs by DAPI staining based fluorescence microscopic method relative to control. The class given is functional. The essentials:
as §3

Data set [25] relates to MDA-MB-468. Briefly: Disruption of mitochondrial membrane potential in human MDA-MB-468 cells assessed as shift of fluorescence from red to green by JC1 staining based fluorescent microscopic method. It is filed as functional, cell-based. The essentials:
as §2

The test system of data set [26] is MCF7. In words: Induction of mitochondrial ROS production in human MCF7 cells at 40 to 60 uM incubated for 24 hrs by MitoSox red dye based fluorescence microscopic method. The class given is functional, cell-based. In short, it runs like this:
as §8

For `CN(C)c1ccc(/C=C/C(=O)c2ccc(OCc3cn([C@@H]4O[C@H](CO)[C@@H](O)[C@H](O)[C@H]4O)nn3)cc2)cc1`, the result with MDA-MB-468 [1], with MDA-MB-468 [4], with MDA-MB-468 [8], in the data set on MDA-MB-468 [10], in the data set on MCF7 [11] and with MDA-MB-468 [18] was Active. The result in the data set on MDA-MB-468 [20], in the data set with MCF7 [23] and in the data set on MCF7 [26] was Active. The Activity entry in the data set on MDA-MB-468 [2] was “Dose-dependent effect”; with MCF7 [3] it was “Dose-dependent effect”; in the data set on MCF7 [5], “Dose-dependent effect”; in the data set on MDA-MB-468 [6], 60%; in the data set with MCF7 [7], 78%; in the data set on MCF7 [13] it was 63%. For the same compound, the Activity with MCF7 [14] is 67%; in the data set on WI-38, “Non-Toxic”; with MCF7 [15], “Dose-dependent effect”; in the data set with MDA-MB-468 [17] it was 62%; in the data set on MDA-MB-468 [21] it was “Dose-dependent effect”; in the data set on MDA-MB-468 [24] it was 72%. Moreover, in the data set with MDA-MB-468 [25], the Activity result was “Dose-dependent effect”. Besides, the CC50 in the data set on MDA-MB-468 [9] came out at 28 µM; in the data set with MCF7 [16], 31 µM. Besides, the selectivity ratio is 1.9 in data set [12] and 2.11 in data set [22]. The CC50 at 24 h in data set [19] amounted to 59 µM.

As to `O=C(/C=C/c1ccc([N+](=O)[O-])cc1)c1ccc(OCc2cn([C@@H]3O[C@H](CO)[C@@H](O)[C@H](O)[C@H]3O)nn2)cc1`, the CC50 was determined as 43 µM in the data set with MDA-MB-468 [9] and 54 µM in the data set on MCF7 [16]. Besides, the selectivity ratio in data set [12] turned out to be 1.19; in data set [22], 1.49. Besides, in data set [19], the CC50 at 24 h was found to be 64 µM.
